ChEMBL document CHEMBL4346668, “Novel multitarget inhibitors with antiangiogenic and immunomodulator properties” (Eur J Med Chem, 2019)

What was measured:
[1] = system: HT-29; assay: Antiproliferative activity against human HT-29 cells incubated for 2 days by MTT assay; type: functional, cell-based; conditions: HT-29, 48 h
Procedure, shortened: (§1)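 MTT assay. Cells seeded at 3 × 10³/well (HeLa, A549, HMEC-1, HEK-293) or 5 × 10³/well (HT-29, MCF-7) in their growth media with serial compound dilutions from 10 mM DMSO stocks. Incubated 2 days at 37 °C, 5% CO₂, then MTT added for 3 h and formazan dissolved in DMSO. A540 read and viability expressed versus untreated cells. IC₅₀ determined graphically; three independent experiments.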

[2] = system: MCF7; assay: Antiproliferative activity against human MCF7 cells incubated for 2 days by MTT assay; type: functional, cell-based; conditions: MCF7, 48 h; procedure, shortened: as §1
[3] = system: HeLa; assay: Antiproliferative activity against human HeLa cells incubated for 2 days by MTT assay; type: functional, cell-based; conditions: 48 h; procedure, shortened: as §1
[4] = system: A549; assay: Antiproliferative activity against human A549 cells incubated for 2 days by MTT assay; type: functional, cell-based; conditions: A549, 48 h; procedure, shortened: as §1
[5] = system: HMEC-1; assay: Antiproliferative activity against HMEC1 cells incubated for 2 days by MTT assay; type: cell-based; conditions: Homo sapiens, HMEC-1, 48 h; procedure, shortened: as §1
[6] = system: HEK293; assay: Antiproliferative activity against HEK293 cells incubated for 2 days by MTT assay; type: cell-based; conditions: Homo sapiens, HEK293, 48 h; procedure, shortened: as §1
[7] = system: HMEC-1; assay: Effect on VEGFR2 in HMEC1 cells assessed as membrane VEGFR2 level at 100 uM incubated for 24 hrs by flow cytometric analysis relative to control; type: functional, Homo sapiens
Procedure, shortened: (§2)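 HMEC-1 cells exposed 24 h to compound at 100 µM. Membrane VEGFR-2 measured on fixed cells stained with Alexa Fluor 647 anti-CD309; total VEGFR-2 measured after Triton X-100 permeabilization before fixation. Read by flow cytometry as % of DMSO control.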

[8] = system: HMEC-1; assay: Effect on VEGFR2 in HMEC1 cells assessed as total VEGFR2 level at 100 uM incubated for 24 hrs by flow cytometric analysis relative to control; type: functional, Homo sapiens; procedure, shortened: as §2
[9] = system: A549; assay: Immunomodulatory activity in human A549 cells assessed as reduction in PD-L1 expression level at 100 uM incubated for 24 hrs by ELISA relative to control; type: functional; parameters: scale not given: the % may be the effect or the level left
Procedure, shortened: (§3)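 A549 cells (3·10⁵/well) treated 24 h with compound; final concentration 100 µM for some compounds and 15 µM for others per table footnote. Lysates protein-normalized by Bradford, and PD-L1 and c-Myc quantified by commercial ELISA kits as % of DMSO-treated cells. Mean ± SD of three experiments.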

[10] = system: A549; assay: Immunomodulatory activity in human A549 cells assessed as reduction in c-Myc expression level at 100 uM incubated for 24 hrs by ELISA relative to control; type: functional; parameters: scale not given: the % may be the effect or the level left; procedure, shortened: as §3
[11] = system: HT-29; assay: Antiproliferative activity against human HT-29 cells at 200 uM incubated for 24 hrs in presence of Jurkat T cells by trypan blue staining based Neubauer chamber method relative to control; type: functional
Procedure, shortened: (§4)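 Co-culture of 5 × 10⁴ tumor cells/well with 2 × 10⁵ PD-1-expressing Jurkat T cells in 1.5 mL, treated 24 h with compound at 200 µM. Supernatant discarded; tumor cells trypsinized, stained with trypan blue and living cells counted in a Neubauer chamber. Proliferation inhibition (%) attributable to Jurkat presence reported; representative of three experiments.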

[12] = system: A549; assay: Antiproliferative activity against human A549 cells at 200 uM incubated for 24 hrs in presence of Jurkat T cells by trypan blue staining based Neubauer chamber method relative to control; type: functional; procedure, shortened: as §4
[13] = target: Programmed cell death 1 ligand 1 (Homo sapiens) (UniProt Q9NZQ7); assay: Binding affinity to PDL1 (unknown origin) assessed as change in melting temperature at 100 uM by fluorescence based real time RT-PCR analysis
[14] = target: Vascular endothelial growth factor receptor 2 (Homo sapiens) (UniProt P35968)
[15] = system: HMEC-1; assay: Antiangiogenic activity against HMEC1 cells assessed as inhibition of tube formation incubated for 20 hrs by matrigel based tube formation assay; type: functional, Homo sapiens
Procedure, shortened: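 HMEC-1 cells in EGM-2MV medium seeded at 2 x 10⁴ cells/well on Matrigel (10 mg/mL, gelled 30 min at 37°C) and attached for 30 min. Compounds were added at different concentrations and tube formation was assessed after 20 h at 37°C. The minimum concentration at which inhibition began was reported. Data representative of three experiments.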

[16] = system: A549; assay: Induction of apoptosis in human A549 cells assessed as apoptotic cells at 100 uM incubated for 24 hrs by FITC-Annexin V staining based flow cytometric analysis (reference value: 20%); type: functional
[17] = system: A549; assay: Effect on VEGFR2 in human A549 cells assessed as membrane VEGFR2 level at 10 uM incubated for 24 hrs by flow cytometric analysis relative to control; type: functional
Procedure, shortened: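 A549 cells incubated 24 h with compound at 10 µM. Membrane VEGFR-2 (fixed cells) and total VEGFR-2 (permeabilized or lysate) stained with Alexa Fluor 647 anti-CD309 and quantified by flow cytometry relative to DMSO control; mean ± SD of three experiments.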

[18] = system: A549; assay: Effect on VEGFR2 in human A549 cells assessed as total VEGFR2 level at 10 uM incubated for 24 hrs by flow cytometric analysis relative to control; type: functional
[19] = system: HMEC-1; assay: Effect on VEGFR2 in HMEC1 cells assessed as membrane VEGFR2 level at 10 uM incubated for 24 hrs by flow cytometric analysis relative to control; type: functional, Homo sapiens
Procedure, shortened: (§5)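 HMEC-1 cells exposed 24 h to compound. Membrane VEGFR-2 measured on fixed cells stained with Alexa Fluor 647 anti-CD309; total VEGFR-2 measured on lysates or permeabilized cells. Read by flow cytometry as % of DMSO control; mean ± SD of three experiments.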

[20] = system: HMEC-1; assay: Effect on VEGFR2 in HMEC1 cells assessed as total VEGFR2 level at 10 uM incubated for 24 hrs by flow cytometric analysis relative to control; type: functional, Homo sapiens; procedure, shortened: as §5
[21] = system: A549; assay: Effect on VEGFR2 in human A549 cells assessed as membrane VEGFR2 level at 100 uM incubated for 24 hrs by flow cytometric analysis relative to control; type: functional
Procedure, shortened: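 A549 cells exposed 24 h to compound at 100 µM. Membrane VEGFR-2 stained on fixed cells with Alexa Fluor 647 anti-VEGFR-2; Triton X-100 permeabilization before fixation used for total VEGFR-2. Flow cytometry, % of DMSO control; mean ± SD of three experiments.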

[22] = system: A549; assay: Effect on VEGFR2 in human A549 cells assessed as total VEGFR2 level at 100 uM incubated for 24 hrs by flow cytometric analysis relative to control; type: functional

Vascular endothelial growth factor receptor 2 (Homo sapiens), sequence (P35968 whole entry): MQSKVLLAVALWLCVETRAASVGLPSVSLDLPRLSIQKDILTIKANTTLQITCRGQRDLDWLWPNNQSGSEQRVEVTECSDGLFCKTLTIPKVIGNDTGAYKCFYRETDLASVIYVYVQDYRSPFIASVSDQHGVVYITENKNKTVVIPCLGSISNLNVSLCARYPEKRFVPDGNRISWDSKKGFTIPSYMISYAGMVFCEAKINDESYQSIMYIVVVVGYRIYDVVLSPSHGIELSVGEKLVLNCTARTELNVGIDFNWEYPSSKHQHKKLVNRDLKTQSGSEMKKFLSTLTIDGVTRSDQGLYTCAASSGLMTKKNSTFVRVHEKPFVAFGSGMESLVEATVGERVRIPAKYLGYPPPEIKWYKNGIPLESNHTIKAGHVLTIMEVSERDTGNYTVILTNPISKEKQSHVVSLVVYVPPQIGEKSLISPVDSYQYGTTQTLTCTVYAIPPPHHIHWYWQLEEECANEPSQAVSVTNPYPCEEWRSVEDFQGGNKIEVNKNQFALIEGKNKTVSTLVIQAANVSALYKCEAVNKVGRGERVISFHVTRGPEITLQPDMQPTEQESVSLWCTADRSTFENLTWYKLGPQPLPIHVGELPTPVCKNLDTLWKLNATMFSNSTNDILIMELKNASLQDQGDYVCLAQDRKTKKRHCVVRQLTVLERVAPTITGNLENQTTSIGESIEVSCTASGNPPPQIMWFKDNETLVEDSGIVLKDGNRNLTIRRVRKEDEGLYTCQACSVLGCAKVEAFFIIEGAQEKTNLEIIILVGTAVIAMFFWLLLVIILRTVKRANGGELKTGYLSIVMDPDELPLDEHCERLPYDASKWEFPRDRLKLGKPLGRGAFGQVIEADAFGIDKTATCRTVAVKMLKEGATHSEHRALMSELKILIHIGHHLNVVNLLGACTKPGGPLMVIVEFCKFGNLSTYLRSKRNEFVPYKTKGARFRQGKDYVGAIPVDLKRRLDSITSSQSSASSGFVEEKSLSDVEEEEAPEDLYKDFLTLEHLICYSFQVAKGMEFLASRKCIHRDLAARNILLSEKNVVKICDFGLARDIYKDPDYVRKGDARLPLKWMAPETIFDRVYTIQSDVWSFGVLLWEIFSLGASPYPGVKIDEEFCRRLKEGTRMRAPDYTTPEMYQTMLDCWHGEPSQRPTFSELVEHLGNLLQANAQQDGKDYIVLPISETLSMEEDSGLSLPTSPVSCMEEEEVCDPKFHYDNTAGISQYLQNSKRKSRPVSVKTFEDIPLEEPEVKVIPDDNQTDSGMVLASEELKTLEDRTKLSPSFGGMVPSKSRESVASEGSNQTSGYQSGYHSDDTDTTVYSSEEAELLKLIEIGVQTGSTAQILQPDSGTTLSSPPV
Programmed cell death 1 ligand 1 (Homo sapiens), sequence (Q9NZQ7 whole entry): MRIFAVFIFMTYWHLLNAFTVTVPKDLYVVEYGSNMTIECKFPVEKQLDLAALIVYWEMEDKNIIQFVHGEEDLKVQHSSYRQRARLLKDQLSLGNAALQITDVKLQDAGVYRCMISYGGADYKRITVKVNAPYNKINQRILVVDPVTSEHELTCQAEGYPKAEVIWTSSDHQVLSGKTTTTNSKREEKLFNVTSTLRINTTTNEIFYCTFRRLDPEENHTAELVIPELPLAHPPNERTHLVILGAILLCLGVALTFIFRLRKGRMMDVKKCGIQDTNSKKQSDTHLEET

| Structure (SMILES) | IC50 [1] | IC50 [2] | IC50 [3] | IC50 [4] | ΔTm [14] | IC50 [5] | IC50 [6] | Activity [7] | Activity [8] | Activity [9] | Activity [10] | ΔTm [13] | MAC [15] | Activity [16] | Activity [17] | Activity [18] | other results |
| --- | --- | --- | --- | --- | --- | --- | --- | --- | --- | --- | --- | --- | --- | --- | --- | --- | --- |
| COc1ccc(Cc2cn(CCNC(=O)Nc3ccc(C)cc3)nn2)cc1 | > 200 µM | > 200 µM | > 200 µM | > 200 µM | 3.68 °C | > 200 µM | > 200 µM | 97% | 90% | 66% | 70% | 3.09 °C | – | – | – | – | Activity [11]: 22%; Activity [12]: 6% |
| COc1ccc(/C=C\c2cccc(NC(=O)Nc3ccc(Cl)cc3)c2)cc1 | 33 µM | 17 µM | 8 µM | 29 µM | – | 33 µM | 20 µM | – | – | 75% | – | – | 1 µM | 69% | 118% | 100% | – |
| COc1ccc(/C=C/c2cccc(NC(=O)Nc3ccccc3Cl)c2)cc1 | 47 µM | > 100 µM | > 100 µM | 61 µM | 10.2 °C | > 100 µM | 57 µM | – | – | 74% | – | 5.09 °C | 10 µM | 42% | 109% | 42% | Activity [19]: 76%; Activity [20]: 121% |
| CCN(CC)CCNC(=O)c1c(C)[nH]c(/C=C2\C(=O)Nc3ccc(F)cc32)c1C [SUNITINIB] | 3.8 µM | 0.08 µM | 7.8 µM | 11 µM | – | 7 µM | 5 µM | – | – | – | – | – | 3 µM | 56% | – | – | – |
| COc1ccc(Cc2cn(CCNC(=O)Nc3ccc(Cl)cc3)nn2)cc1 | > 200 µM | > 200 µM | > 200 µM | > 200 µM | 5.09 °C | > 200 µM | > 200 µM | 90% | 102% | 69% | 73% | 1.93 °C | 400 µM | – | – | – | Activity [11]: 84%; Activity [12]: 16% |
| COc1ccc(/C=C\c2cccc(NC(=O)Nc3cccc(Cl)c3)c2)cc1 | 20 µM | 37.2 µM | 10.5 µM | 38 µM | – | 32.9 µM | 5 µM | – | – | 92% | – | – | 10 µM | 17% | 102% | 186% | – |
| COc1ccc(CCc2cccc(NC(=O)Nc3ccc(Cl)cc3)c2)cc1 | 1.5 µM | 15.3 µM | 21 µM | > 200 µM | 10.2 °C | > 200 µM | 1.8 µM | – | – | 38% | 44% | 2.27 °C | 100 µM | 65% | 97% | 96% | Activity [12]: 16% |
| COc1ccc(CCc2cccc(NC(=O)Nc3ccccc3Cl)c2)cc1 | 20 µM | > 100 µM | 69 µM | 24 µM | 16.2 °C | 48 µM | 90 µM | – | – | 61% | 63% | 2.25 °C | 1 µM | 76% | 100% | 100% | – |
| COc1ccc(/C=C\c2cccc(NC(=O)Nc3ccccc3Cl)c2)cc1 | 12 µM | 19 µM | 22 µM | 21 µM | – | 33 µM | 6.5 µM | – | – | 83% | – | – | 10 µM | 61% | 114% | 177% | – |
| COc1ccc(CCc2cccc(NC(=O)Nc3cccc(Cl)c3)c2)cc1 | 14 µM | 8.2 µM | 16.5 µM | > 200 µM | 4.1 °C | 50 µM | 5.3 µM | – | – | 51% | 51% | 5.2 °C | 10 µM | 95% | 97% | 98% | – |
| COc1ccc(Cc2cn(CCNC(=O)Nc3ccc(Br)cc3)nn2)cc1 | > 200 µM | > 200 µM | > 200 µM | > 200 µM | 2.61 °C | > 200 µM | > 200 µM | 40% | 55% | >100% | – | 8.74 °C | – | – | – | – | Activity [21]: 70%; Activity [22]: 61% |

Further lines, with some results ahead:

| IC50 [1] | IC50 [2] | IC50 [3] | IC50 [4] | ΔTm [14] | Structure (SMILES) | IC50 [5] | IC50 [6] | Activity [7] | Activity [8] | Activity [9] | Activity [10] | ΔTm [13] | MAC [15] | Activity [16] | Activity [17] | Activity [18] | other results |
| --- | --- | --- | --- | --- | --- | --- | --- | --- | --- | --- | --- | --- | --- | --- | --- | --- | --- |
| > 200 µM | > 200 µM | > 200 µM | > 200 µM | 7.34 °C | COc1ccc(Cc2cn(CCNC(=O)Nc3cccc(Br)c3)nn2)cc1 | > 200 µM | > 200 µM | 79% | 78% | 80% | – | 0.79 °C | – | – | – | – | Activity [21]: 98%; Activity [22]: 80% |
| > 200 µM | > 200 µM | > 200 µM | > 200 µM | 10.5 °C | COc1ccc(Cc2cn(CCNC(=O)Nc3ccccc3)nn2)cc1 | > 200 µM | > 200 µM | 97% | 105% | 83% | – | 2.1 °C | – | – | – | – | – |
| > 200 µM | > 200 µM | > 200 µM | > 200 µM | 7.34 °C | COc1ccc(Cc2cn(CCNC(=O)Nc3cccc(Cl)c3)nn2)cc1 | > 200 µM | > 200 µM | 74% | 81% | 70% | 60% | 1.89 °C | 50 µM | – | – | – | Activity [21]: 95%; Activity [22]: 86%; Activity [11]: 76%; Activity [12]: 49% |
| > 200 µM | > 200 µM | > 200 µM | > 200 µM | 5.21 °C | COc1ccc(Cc2cn(CCNC(=O)Nc3cccc(C)c3)nn2)cc1 | > 200 µM | > 200 µM | 76% | 91% | 90% | – | 2.55 °C | – | – | – | – | – |
| > 200 µM | > 200 µM | > 200 µM | > 200 µM | 9.98 °C | COc1ccc(Cc2cn(CCNC(=O)Nc3ccccc3C)nn2)cc1 | > 200 µM | > 200 µM | 79% | 100% | 82% | – | 2.18 °C | 200 µM | – | – | – | – |
